Data taken from ChEMBL document CHEMBL3739331, “Synthesis and Bioactivities of Kanamycin B-Derived Cationic Amphiphiles” (J Med Chem, 2015).
Converted amounts (≈) assume the structure as drawn. The source made the active and inactive calls. The rule behind the calls is not given here.

Assays:
[1] = tested on: Aspergillus nidulans; test: Antifungal activity against Aspergillus nidulans ATCC 38163 after 48 hrs by microbroth dilution method; assay type: functional; details: ATCC 38163, 48 h
Summary of the method: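 Filamentous fungus MIC by broth microdilution, run in duplicate. All compounds are read as MIC-0 (complete inhibition).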

[2] = tested on: Candida albicans; test: Antifungal activity against azole-resistant Candida albicans MYA-1003 after 48 hrs by microbroth dilution method; assay type: functional; details: MYA-1003, 48 h
Summary of the method: (§1)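 Yeast MIC by broth microdilution, run in duplicate. The aminoglycoside compounds are read as MIC-0 (complete inhibition). Azoles are read as MIC-2 (50% inhibition).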

[3] = tested on: Candida albicans; test: Antifungal activity against azole-resistant Candida albicans ATCC 64124 after 48 hrs by microbroth dilution method; assay type: functional; details: ATCC 64124, 48 h; summary of the method: as §1
[4] = tested on: Candida albicans; test: Antifungal activity against azole-resistant Candida albicans ATCC 90819 after 48 hrs by microbroth dilution method; assay type: functional; details: ATCC 90819, 48 h; summary of the method: as §1
[5] = tested on: Candida albicans; test: Antifungal activity against azole-resistant Candida albicans ATCC 10231 after 48 hrs by microbroth dilution method; assay type: functional; details: ATCC 10231, 48 h; summary of the method: as §1
[6] = tested on: Candida albicans; test: Antifungal activity against azole-susceptible Candida albicans ATCC MYA-2876 after 48 hrs by microbroth dilution method; assay type: functional; details: ATCC MYA-2876, 48 h; summary of the method: as §1
[7] = tested on: Candida albicans; test: Antifungal activity against azole-susceptible Candida albicans ATCC MYA-2310 after 48 hrs by microbroth dilution method; assay type: functional; details: ATCC MYA-2310, 48 h; summary of the method: as §1
[8] = tested on: Candida albicans; test: Antifungal activity against azole-resistant Candida albicans MYA-1237 after 48 hrs by microbroth dilution method; assay type: functional; details: MYA-1237, 48 h; summary of the method: as §1
[9] = Activity of AAC(6')-1e/APH(2'')-1a (unknown origin) assessed as compound acetylation activity by Ellman's method
[10] = tested on: Salmonella enterica; test: Antibacterial activity against Salmonella enterica ATCC 14028 by microdilution method; assay type: functional
Summary of the method: (§2)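 Broth microdilution MIC against the named bacterial strain, reported in μg/mL; each determination run at least in duplicate.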

[11] = tested on: Pseudomonas aeruginosa; test: Antibacterial activity against Pseudomonas aeruginosa ATCC 27853 by microdilution method; assay type: functional; summary of the method: as §2
[12] = tested on: Staphylococcus aureus; test: Antibacterial activity against Staphylococcus aureus NRS383 (USA 200) by microdilution method; assay type: functional; summary of the method: as §2
[13] = tested on: Enterobacter cloacae; test: Antibacterial activity against Enterobacter cloacae ATCC 13047 by microdilution method; assay type: functional; summary of the method: as §2
[14] = tested on: Staphylococcus epidermidis; test: Antibacterial activity against Staphylococcus epidermidis ATCC 12228 by microdilution method; assay type: functional; summary of the method: as §2
[15] = Activity of AAC(3)-4 (unknown origin) assessed as compound acetylation activity by Ellman's method
[16] = tested on: Bacillus subtilis; test: Antibacterial activity against Bacillus subtilis 168 by microdilution method; assay type: functional; details: subsp. subtilis str. 168; summary of the method: as §2
[17] = tested on: Acinetobacter baumannii; test: Antibacterial activity against Acinetobacter baumannii ATCC 19606 by microdilution method; assay type: functional; summary of the method: as §2
[18] = tested on: Staphylococcus aureus; test: Antibacterial activity against Staphylococcus aureus NRS22 (USA 600) by microdilution method; assay type: functional; summary of the method: as §2
[19] = tested on: Staphylococcus aureus; test: Antibacterial activity against Staphylococcus aureus NRS382 (USA 100) by microdilution method; assay type: functional; summary of the method: as §2
[20] = tested on: Mycobacterium tuberculosis; test: Activity of Mycobacterium tuberculosis Eis assessed as compound acetylation activity by Ellman's method
[21] = tested on: Escherichia coli; test: Antibacterial activity against Escherichia coli MC1061 by microdilution method; assay type: functional
Summary of the method: (§3)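 Broth microdilution MIC, in μg/mL, against a panel of Gram-positive and Gram-negative strains. Run at least in duplicate.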

[22] = tested on: Staphylococcus aureus; test: Antibacterial activity against Staphylococcus aureus ATCC 29213 by microdilution method; assay type: functional; summary of the method: as §2
[23] = tested on: Bacillus subtilis subsp. subtilis str. 168; test: Activity of Bacillus subtilis 168 APH(2'')-1a assessed as compound phosphorylation activity by Ellman's method
[24] = tested on: Serratia marcescens; test: Activity of Serratia marcescens AAC(6')-2d assessed as compound acetylation activity by Ellman's method
[25] = tested on: Staphylococcus aureus; test: Antibacterial activity against methicillin-resistant Staphylococcus aureus by microdilution method; assay type: functional; summary of the method: as §3
[26] = tested on: Enterococcus; test: Antibacterial activity against vancomycin-resistant Enterococcus by microdilution method; assay type: functional; summary of the method: as §3
[27] = tested on: Mycobacterium tuberculosis; test: Activity of Mycobacterium tuberculosis AAC(2')-1c assessed as compound acetylation activity by Ellman's method
[28] = tested on: Staphylococcus aureus; test: Antibacterial activity against Staphylococcus aureus NRS385 (USA 300) by microdilution method; assay type: functional; summary of the method: as §3
[29] = tested on: Klebsiella pneumoniae; test: Antibacterial activity against Klebsiella pneumoniae ATCC 27736 by microdilution method; assay type: functional; summary of the method: as §2
[30] = tested on: Listeria monocytogenes; test: Antibacterial activity against Listeria monocytogenes ATCC 19115 by microdilution method; assay type: functional; summary of the method: as §2
[31] = tested on: Mycolicibacterium smegmatis; test: Antibacterial activity against Mycobacterium smegmatis MC2 155 by microdilution method; assay type: functional; details: str. MC2 155; summary of the method: as §3

In the case of `CCCCCCCCCCCCCCSC[C@H]1O[C@H](O[C@@H]2[C@@H](O)[C@H](O[C@H]3O[C@H](CN)[C@@H](O)C[C@H]3N)[C@@H](N)C[C@H]2N)[C@H](O)[C@@H](N)[C@@H]1O`, the MIC [1] was 7.8 µg/mL (≈ 11.5 µM).

With `OC(Cn1cncn1)(Cn1cncn1)c1ccc(F)cc1F` [FLUCONAZOLE] the MIC50 [2] was 62.5 µg/mL (≈ 204 µM), the MIC50 [3] was 125 µg/mL (≈ 408 µM) and the MIC [1] was > 62.5 µg/mL. The MIC50 [4] was > 125 µg/mL, the MIC50 [5] was 62.5 µg/mL (≈ 204 µM) and the MIC50 [6] was 15.6 µg/mL (≈ 50.9 µM). For the same compound, the MIC50 [7] was > 125 µg/mL and the MIC50 [8] was 62.5 µg/mL (≈ 204 µM).

In the case of `CCCCCCCCCCCCS(=O)(=O)C[C@@H]1O[C@@H](O[C@@H]2[C@@H](O)[C@H](O[C@@H]3O[C@@H](CN)[C@H](O)[C@@H](O)[C@@H]3N)[C@@H](N)C[C@H]2N)[C@@H](O)[C@H](N)[C@H]1O` (stereo in doubt), the Activity [9] was “inactive”, the MIC [10] was 64 µg/mL (≈ 91.4 µM) and the MIC [11] was 16 µg/mL (≈ 22.9 µM). For the same compound, the MIC [2] was 62.5 µg/mL (≈ 89.3 µM), the MIC [12] was 32 µg/mL (≈ 45.7 µM) and the MIC [13] was > 128 µg/mL. For the same compound, the MIC [14] was > 128 µg/mL, the Activity [15] was “inactive” and the MIC [16] was > 128 µg/mL. It also gave an MIC [17] of 128 µg/mL (≈ 183 µM), an MIC [3] of 31.2 µg/mL (≈ 44.6 µM) and an MIC [18] of 32 µg/mL (≈ 45.7 µM). The MIC [19] was 64 µg/mL (≈ 91.4 µM), the Activity [20] was “inactive” and the MIC [1] was 3.9 µg/mL (≈ 5.57 µM). For the same compound, the MIC [21] was > 128 µg/mL, the MIC [22] was 128 µg/mL (≈ 183 µM) and the Activity [23] was “inactive”. The Activity [24] was “inactive”, the MIC [4] was 62.5 µg/mL (≈ 89.3 µM) and the MIC [5] was 31.2 µg/mL (≈ 44.6 µM). It also gave an MIC [25] of 64 µg/mL (≈ 91.4 µM), an MIC [6] of 31.2 µg/mL (≈ 44.6 µM) and an MIC [26] of 32 µg/mL (≈ 45.7 µM). The Activity [27] was “inactive”, the MIC [28] was 64 µg/mL (≈ 91.4 µM) and the MIC [29] was 128 µg/mL (≈ 183 µM). For the same compound, the MIC [7] was 62.5 µg/mL (≈ 89.3 µM), the MIC [30] was 4 µg/mL (≈ 5.72 µM) and the MIC [8] was 62.5 µg/mL (≈ 89.3 µM).

Compound `CCCCCCCCSC[C@H]1O[C@H](O[C@@H]2[C@@H](O)[C@H](O[C@H]3O[C@H](CN)[C@@H](O)C[C@H]3N)[C@@H](N)C[C@H]2N)[C@H](O)[C@@H](N)[C@@H]1O` has an MIC [1] of 125 µg/mL (≈ 210 µM).

With `NC[C@H]1O[C@H](O[C@H]2[C@H](O)[C@@H](O[C@H]3O[C@H](CO)[C@@H](O)[C@H](N)[C@H]3O)[C@H](N)C[C@@H]2N)[C@H](O)[C@@H](O)[C@@H]1O` [KANAMYCIN] the MIC [10] was 16 µg/mL (≈ 33 µM), the MIC [11] was > 128 µg/mL and the MIC [12] was > 128 µg/mL. For the same compound, the MIC [13] was 2 µg/mL (≈ 4.13 µM), the MIC [14] was 1 µg/mL (≈ 2.06 µM) and the MIC [16] was 2 µg/mL (≈ 4.13 µM). For the same compound, the MIC [17] was 4 µg/mL (≈ 8.26 µM), the MIC [18] was > 128 µg/mL and the MIC [19] was > 128 µg/mL. For the same compound, the MIC [21] was 8 µg/mL (≈ 16.5 µM), the MIC [22] was > 128 µg/mL and the MIC [25] was 128 µg/mL (≈ 264 µM). The MIC [31] was ≤ 0.25 µg/mL, the MIC [26] was > 128 µg/mL and the MIC [28] was > 128 µg/mL. It also gave an MIC [29] of 16 µg/mL (≈ 33 µM) and an MIC [30] of 128 µg/mL (≈ 264 µM).

With `CCCCCCCCCCCCCCS(=O)(=O)C[C@@H]1O[C@@H](O[C@@H]2[C@@H](O)[C@H](O[C@@H]3O[C@@H](CN)[C@H](O)[C@@H](O)[C@@H]3N)[C@@H](N)C[C@H]2N)[C@@H](O)[C@H](N)[C@H]1O` (stereo in doubt) the Activity [9] was “inactive”, the MIC [10] was 128 µg/mL (≈ 176 µM) and the MIC [11] was 32 µg/mL (≈ 44 µM). For the same compound, the MIC [2] was 7.8 µg/mL (≈ 10.7 µM), the MIC [12] was 128 µg/mL (≈ 176 µM) and the MIC [13] was > 128 µg/mL. The MIC [14] was > 128 µg/mL, the Activity [15] was “inactive” and the MIC [16] was > 128 µg/mL. For the same compound, the MIC [17] was > 128 µg/mL, the MIC [3] was 3.9 µg/mL (≈ 5.36 µM) and the MIC [18] was 64 µg/mL (≈ 87.9 µM). For the same compound, the MIC [19] was 64 µg/mL (≈ 87.9 µM), the Activity [20] was “inactive” and the MIC [1] was 1.95 µg/mL (≈ 2.68 µM). For the same compound, the MIC [21] was > 128 µg/mL, the MIC [22] was 128 µg/mL (≈ 176 µM) and the Activity [23] was “inactive”. For the same compound, the Activity [24] was “inactive”, the MIC [4] was 7.8 µg/mL (≈ 10.7 µM) and the MIC [5] was 3.9 µg/mL (≈ 5.36 µM). The MIC [25] was 128 µg/mL (≈ 176 µM), the MIC [6] was 3.9 µg/mL (≈ 5.36 µM) and the MIC [26] was 32 µg/mL (≈ 44 µM). For the same compound, the Activity [27] was “inactive”, the MIC [28] was 128 µg/mL (≈ 176 µM) and the MIC [29] was > 128 µg/mL. It also gave an MIC [7] of 7.8 µg/mL (≈ 10.7 µM), an MIC [30] of 2 µg/mL (≈ 2.75 µM) and an MIC [8] of 7.8 µg/mL (≈ 10.7 µM).
